The record followed here is ChEMBL document CHEMBL1126940, “Synthesis and dopamine receptor modulating activity of lactam conformationally constrained analogues of Pro-Leu-Gly-NH2” (J Med Chem, 1993).

Residues, ends and D or L forms follow the SMILES beside them.

For assay [1], the target named is T1, Dopamine receptor (Bos taurus) (UniProt Q95136+P20288). The experiment in a line: In vitro ability to enhance the binding of [3H]ADTN to dopamine receptor obtained from bovine caudate membranes at a concentration of 10E-6 M. The method in brief: (§1)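 Striatal synaptosomal membranes from bovine caudate incubated with [3H]ADTN with or without (control) peptide at 10^-12–10^-4 M, in triplicate, 37°C for 10 min, no preincubation; filtered, filters counted by liquid scintillation. Nonspecific binding defined with 10 μM (+)-butaclamol. Result expressed as percent enhancement over control; average ± SEM of three or four experiments; unpaired t-test on dpm.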

In assay [2] the target is T1, Dopamine receptor (Bos taurus). In words: In vitro ability to enhance the binding of [3H]ADTN to dopamine receptor obtained from bovine caudate membranes at a concentration of 10E-10 M. The method, boiled down: as §1
For assay [3] the target is unchanged. In words: In vitro ability to enhance the binding of [3H]ADTN to dopamine receptor obtained from bovine caudate membranes at a concentration of 10E-8 M. The method, boiled down:
as §1

For assay [4] the target is unchanged. In words: In vitro ability to enhance the binding of [3H]-ADTN to dopamine receptor obtained from bovine caudate membranes at a concentration of 10E-7 M. The method in brief:
as §1

For assay [5] the target is unchanged. In words: In vitro ability to enhance the binding of [3H]ADTN to dopamine receptor obtained from bovine caudate membranes at a concentration of 10E-12 M. The method, boiled down:
as §1

For assay [6] the target is unchanged. The experiment in a line: In vitro ability to enhance the binding of [3H]ADTN to dopamine receptor obtained from bovine caudate membranes at a concentration of 10E-9 M. The method, boiled down: as §1
The target is the same in assay [7]. The experiment in a line: In vitro ability to enhance the binding of [3H]-ADTN to dopamine receptor obtained from bovine caudate membranes at a concentration of 10E-11 M. The method in brief: as §1
For assay [8] the target is unchanged. In words: In vitro ability to enhance the binding of [3H]ADTN to dopamine receptor obtained from bovine caudate membranes at a concentration of 10E-5 M. The method in brief:
as §1

For assay [9] the target is unchanged. In words: In vitro ability to enhance the binding of [3H]ADTN to dopamine receptor obtained from bovine caudate membranes at a concentration of 10E-4 M. The method, boiled down:
as §1

As for `CC(C)C[C@H](NC(=O)[C@@H]1CCCN1)C(=O)NCC(N)=O` (H-Pro-Leu-Gly-NH2), in assay [1], the Increase came out at 27%.

`NC(=O)CN1CCC[C@@H](NC(=O)C2CCCN2)C1=O` (some centres not stated): the Increase in [1] was 43%; in assay [2], 3%; in assay [3], 11%; in [4], 16%; in assay [5] it was 2%; in assay [6], 4%. The figures for the Increase in assay [7] and in assay [8] were 4% and 18%, respectively.

For the compound `NC(=O)CN1OC[C@H](NC(=O)C2CCCN2)C1=O` (some centres not stated), the Increase in assay [1] amounted to 54%; in [2] it was 2.5%; in [3] it was 14%; in assay [4], 30%; in assay [5] it was 2%; in assay [6], 6.8%. Moreover, the Increase stood at 2% in [7], 7% in assay [9] and 37% in [8].

As to `NC(=O)CN1CCCC[C@@H](NC(=O)C2CCCN2)C1=O` (some centres not stated), the Increase is 61% in [1]; 15% in assay [2]; 35% in assay [3]; 38% in assay [4]; 30% in assay [6]; 8% in assay [7]. In addition, the Increase amounted to 17% in assay [9] and 27% in [8].

For the compound `NC(=O)CN1C[C@H](NC(=O)C2CCCN2)C1=O` (some centres not stated), the Increase amounted to 27% in assay [1]; 2.5% in assay [2]; 5% in assay [3]; 8% in [4]; 1.5% in assay [5]; 3.9% in assay [6]. Besides, the Increase in assay [9] turned out to be 9.5%; in [8], 22%.

For `NC(=O)CN1CC[C@H](NC(=O)C2CCCN2)C1=O` (some centres not stated), the Increase in [1] stood at 2.8%; in assay [2], 24.4%; in assay [3], 9.2%; in [4], 5.6%; in assay [5], 2.2%; in [6] it was 23%. Also, the Increase was 12% in assay [7], 1.4% in assay [9] and 1.6% in assay [8].

In the case of `NC(=O)CN1C(=O)C[C@H](NC(=O)C2CCCN2)C1=O` (some centres not stated), the Increase stood at 38% in assay [1]; 3.3% in assay [2]; 13.5% in assay [3]; 42% in assay [4]; 4% in [5]; 4.6% in assay [6]. Moreover, the Increase in assay [7] was found to be 5.5%; in assay [9], 13%; in [8] it was 33%.
